Experiments:
Type in all cases: functional
[1] = test system: Rattus norvegicus; test: Hypoglycemic activity in normal Wistar rat assessed as variation in glycemia at 10 mg/kg administered via intragastric route after 1.5 hrs by glucose oxidase method relative to control
Outline: (§1)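 Normoglycemic rats (180–220 g), 6 per group, standard pellet diet and water ad libitum. Test agent was suspended in 0.05% Tween 80 in saline and given by gavage. Controls got vehicle at 0.5 mL/100 g. Tail-incision blood was sampled at 0 h and after dosing and read by glucometer. Glycemia change was expressed as % of the 0 h value; ANOVA with Dunnett's test versus vehicle.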

[2] = test system: Rattus norvegicus; test: Hypoglycemic activity in normal Wistar rat assessed as variation in glycemia at 10 mg/kg administered via intragastric route after 3 hrs by glucose oxidase method relative to control; outline: as §1
[3] = test system: Rattus norvegicus; test: Hypoglycemic activity in normal Wistar rat assessed as variation in glycemia at 10 mg/kg administered via intragastric route after 5 hrs by glucose oxidase method relative to control; outline: as §1
[4] = test system: Rattus norvegicus; test: Hypoglycemic activity in normal Wistar rat assessed as variation in glycemia at 10 mg/kg administered via intragastric route after 7 hrs by glucose oxidase method relative to control; outline: as §1
[5] = test system: Rattus norvegicus; test: Hypoglycemic activity in normal Wistar rat assessed as variation in glycemia at 10 mg/kg administered via intragastric route after 9 hrs by glucose oxidase method relative to control; outline: as §1
[6] = test system: Rattus norvegicus; test: Antihyperglycemic activity in streptozotocin-induced diabetic Wistar rat assessed as variation in glycemia at 10 mg/kg administered via intragastric route 7 days after streptozotocin challenge measured after 1.5 hrs of compound administration by glucose oxidase method relative to control
Outline: (§2)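 Diabetes induced by single ip streptozotocin 50 mg/kg in 0.1 M citrate buffer pH 4.5; rats with glucose above 250 mg/dL after 7 days included. Rats 180–220 g, 6 per group. Test agent suspended in 0.05% Tween 80 in saline, given intragastrically; vehicle controls. Tail-vein blood sampled at 0 h and after dosing; glucometer reading; % change calculated from 0 h value.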

[7] = test system: Rattus norvegicus; test: Antihyperglycemic activity in streptozotocin-induced diabetic Wistar rat assessed as variation in glycemia at 10 mg/kg administered via intragastric route 7 days after streptozotocin challenge measured after 3 hrs of compound administration by glucose oxidase method relative to control; outline: as §2
[8] = test system: Rattus norvegicus; test: Antihyperglycemic activity in streptozotocin-induced diabetic Wistar rat assessed as variation in glycemia at 10 mg/kg administered via intragastric route 7 days after streptozotocin challenge measured after 5 hrs of compound administration by glucose oxidase method relative to control; outline: as §2
[9] = test system: Rattus norvegicus; test: Antihyperglycemic activity in streptozotocin-induced diabetic Wistar rat assessed as variation in glycemia at 10 mg/kg administered via intragastric route 7 days after streptozotocin challenge measured after 7 hrs of compound administration by glucose oxidase method relative to control; outline: as §2
[10] = test system: Rattus norvegicus; test: Antihyperglycemic activity in streptozotocin-induced diabetic Wistar rat assessed as variation in glycemia at 10 mg/kg administered via intragastric route 7 days after streptozotocin challenge measured after 9 hrs of compound administration by glucose oxidase method relative to control; outline: as §2

| Structure (SMILES) | Activity [1] | Activity [2] | Activity [3] | Activity [4] | Activity [5] | Activity [6] | Activity [7] | Activity [8] | Activity [9] | Activity [10] |
| --- | --- | --- | --- | --- | --- | --- | --- | --- | --- | --- |
| CC(=O)OC[C@H]1O[C@@H](Oc2cc(O)cc3oc(=O)cc(-c4ccc(O)c(O)c4)c23)[C@H](O)[C@@H](O)[C@H]1O | -9.2% | -29.9% | -28.6% | -25% | -30.6% | -5% | -20.7% | -29.5% | -34.7% | -37.2% |
| CC(=O)OC[C@H]1O[C@@H](Oc2cc(O)cc3oc(=O)cc(-c4ccc(O)cc4)c23)[C@H](O)[C@@H](O)[C@H]1O | -10.3% | -17.8% | -20.9% | -27.2% | -24% | -11% | -24.9% | -22.7% | -25.2% | -27.1% |
| COc1ccc(Cl)cc1C(=O)NCCc1ccc(S(=O)(=O)NC(=O)NC2CCCCC2)cc1 [GLYBURIDE] | -8.4% | -30.1% | -47.6% | -41.8% | -37.1% | -13.7% | -35.5% | -35.9% | -35.2% | -36.7% |

— ChEMBL document CHEMBL1152317, “Hypoglycemic activity of extracts and compounds from the leaves of Hintonia standleyana and H. latiflora: potential alternatives to the use of the stem bark of these species” (2009)
